Source: ChEMBL document CHEMBL1914304 (J Med Chem, 2011)

Legend:
[1] = Selectivity ratio of EC50 for human HepG2 cells to EC50 for Plasmodium falciparum
Raji = test: Cytotoxicity against human Raji cells after 72 hrs by luminescence assay; type: cell-based
HEK293 = test: Cytotoxicity against human HEK293 cells after 72 hrs by luminescence assay; type: cell-based; details: hek293, 72 h
BJ = test: Cytotoxicity against human BJ cells after 72 hrs by luminescence assay; type: cell-based
HepG2 = test: Cytotoxicity against human HepG2 cells after 72 hrs by luminescence assay; type: cell-based; details: hepg2, 72 h
[2] = target: T1, Sodium channel protein type 5 subunit alpha (Homo sapiens, UniProt Q14524); test: Inhibition of human cloned Nav1.5 channel expressed in chinese hamster CHO cells assessed as tonic inhibition after 5 mins by patch clamp assay; type: cell-based
[3] = target: Sulfonylurea receptor 2, Kir6.2 (Homo sapiens, UniProt O60706+Q14654); test: Inhibition of human kir6.2/SUR2A ion channel coexpressed in human HEK293 cells after 5 mins by patch clamp assay; type: cell-based
Method in brief: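 Human KCNJ11 (Kir6.2) and SUR2A were co-expressed in HEK293 cells to give the ATP-sensitive current IKATP. The assay was run at room temperature by automated parallel patch clamp, with dose-response at 0.2, 0.6, 1.6 and 5 µM. Exposure was 5 min per concentration, with each concentration in two cells (n ≥ 2).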

[4] = Chemical stability in simulated gastric fluid at pH 5 over 24 hrs; type: physicochemical; details: simulated gi fluid, pH 5, 24 h
[5] = Chemical stability in simulated gastric fluid at pH 2 over 24 hrs; type: physicochemical; details: simulated gi fluid, pH 2, 24 h
[6] = Solubility of the compound in phosphate buffered saline by UV spectrophotometry; type: physicochemical
Plasma = test: Metabolic stability in mouse plasma over 24 hrs; type: ADME, cell-free
[7] = target: T1, Sodium channel protein type 5 subunit alpha; test: Inhibition of human cloned Nav1.5 channel expressed in chinese hamster CHO cells assessed as phasic inhibition after 5 mins by patch clamp assay; type: cell-based
[8] = target: Voltage-gated inwardly rectifying potassium channel KCNH2 (Homo sapiens, UniProt Q12809); test: Inhibition of human cloned ERG channel expressed in chinese hamster CHO cells after 5 mins by patch clamp assay; type: cell-based
hERG = test: Therapeutic index, ratio of IC50 for human ERG expressed in CHO cells to EC50 for chloroquine-resistant Plasmodium falciparum K1; type: cell-based; details: hamster, CHO cells expressing human ERG; read-out: Ratio IC50/EC50
Plasmodium falciparum [9] = test: Antimalarial activity against erythrocytic stage of chloroquine-resistant Plasmodium falciparum K1 after 72 hrs by spectrophotometry; type: functional, organism-based; details: K1, 72 h
Plasmodium falciparum [10] = test: Antimalarial activity against erythrocytic stage of chloroquine-sensitive Plasmodium falciparum 3D7 after 72 hrs by spectrophotometry; type: functional, organism-based; details: 3D7, 72 h

T1 sequence (Q14524 whole entry): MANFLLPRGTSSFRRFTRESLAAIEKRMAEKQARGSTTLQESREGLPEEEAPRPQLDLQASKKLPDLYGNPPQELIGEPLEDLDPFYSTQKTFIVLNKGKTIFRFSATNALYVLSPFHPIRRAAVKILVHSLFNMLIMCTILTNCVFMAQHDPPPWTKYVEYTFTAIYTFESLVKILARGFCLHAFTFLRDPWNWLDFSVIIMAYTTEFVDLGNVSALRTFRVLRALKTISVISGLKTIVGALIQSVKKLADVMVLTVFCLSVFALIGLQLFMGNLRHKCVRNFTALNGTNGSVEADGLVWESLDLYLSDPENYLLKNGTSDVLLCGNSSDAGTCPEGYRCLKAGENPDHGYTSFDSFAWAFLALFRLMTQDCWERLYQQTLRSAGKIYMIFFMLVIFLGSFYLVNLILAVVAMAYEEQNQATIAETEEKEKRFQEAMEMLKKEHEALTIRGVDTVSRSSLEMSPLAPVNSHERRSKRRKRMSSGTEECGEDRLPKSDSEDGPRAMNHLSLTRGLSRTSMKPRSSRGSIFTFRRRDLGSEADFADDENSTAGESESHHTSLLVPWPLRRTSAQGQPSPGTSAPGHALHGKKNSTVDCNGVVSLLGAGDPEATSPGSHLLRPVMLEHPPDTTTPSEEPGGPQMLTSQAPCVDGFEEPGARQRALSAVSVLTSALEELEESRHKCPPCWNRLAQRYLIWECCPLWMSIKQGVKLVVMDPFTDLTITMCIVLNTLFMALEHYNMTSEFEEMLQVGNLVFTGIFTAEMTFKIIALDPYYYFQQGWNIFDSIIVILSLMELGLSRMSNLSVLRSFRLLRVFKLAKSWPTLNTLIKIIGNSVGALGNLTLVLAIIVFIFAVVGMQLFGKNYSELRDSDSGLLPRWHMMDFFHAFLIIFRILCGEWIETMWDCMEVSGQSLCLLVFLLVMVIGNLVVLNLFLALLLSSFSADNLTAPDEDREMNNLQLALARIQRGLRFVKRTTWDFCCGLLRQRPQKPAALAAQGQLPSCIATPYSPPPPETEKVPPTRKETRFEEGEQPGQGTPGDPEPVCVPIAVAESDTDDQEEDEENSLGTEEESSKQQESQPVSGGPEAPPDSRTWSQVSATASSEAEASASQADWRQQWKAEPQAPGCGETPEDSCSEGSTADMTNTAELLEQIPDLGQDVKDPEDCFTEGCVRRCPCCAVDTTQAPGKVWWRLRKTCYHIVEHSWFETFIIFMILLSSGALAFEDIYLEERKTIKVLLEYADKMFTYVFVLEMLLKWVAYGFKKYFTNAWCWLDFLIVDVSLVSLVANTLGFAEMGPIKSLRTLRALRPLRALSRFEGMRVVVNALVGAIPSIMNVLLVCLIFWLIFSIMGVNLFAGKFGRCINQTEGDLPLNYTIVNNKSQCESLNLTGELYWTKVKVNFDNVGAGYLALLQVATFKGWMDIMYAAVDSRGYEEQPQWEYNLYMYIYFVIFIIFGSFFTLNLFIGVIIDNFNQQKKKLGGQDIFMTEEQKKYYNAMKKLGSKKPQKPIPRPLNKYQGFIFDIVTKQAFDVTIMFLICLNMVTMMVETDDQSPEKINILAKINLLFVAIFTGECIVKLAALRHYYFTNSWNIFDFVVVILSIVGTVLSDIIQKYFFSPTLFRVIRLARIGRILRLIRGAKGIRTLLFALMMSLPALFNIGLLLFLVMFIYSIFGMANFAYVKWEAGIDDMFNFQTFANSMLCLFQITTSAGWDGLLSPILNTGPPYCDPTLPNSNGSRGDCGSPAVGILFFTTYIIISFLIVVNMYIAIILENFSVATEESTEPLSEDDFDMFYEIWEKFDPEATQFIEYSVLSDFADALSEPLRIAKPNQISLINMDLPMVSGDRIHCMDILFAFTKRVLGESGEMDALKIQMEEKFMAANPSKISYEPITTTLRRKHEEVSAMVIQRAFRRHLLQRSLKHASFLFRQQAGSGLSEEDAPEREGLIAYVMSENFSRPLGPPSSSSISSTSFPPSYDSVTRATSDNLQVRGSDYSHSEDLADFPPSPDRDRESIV
Sulfonylurea receptor 2, Kir6.2, sequence (Q14654 whole entry): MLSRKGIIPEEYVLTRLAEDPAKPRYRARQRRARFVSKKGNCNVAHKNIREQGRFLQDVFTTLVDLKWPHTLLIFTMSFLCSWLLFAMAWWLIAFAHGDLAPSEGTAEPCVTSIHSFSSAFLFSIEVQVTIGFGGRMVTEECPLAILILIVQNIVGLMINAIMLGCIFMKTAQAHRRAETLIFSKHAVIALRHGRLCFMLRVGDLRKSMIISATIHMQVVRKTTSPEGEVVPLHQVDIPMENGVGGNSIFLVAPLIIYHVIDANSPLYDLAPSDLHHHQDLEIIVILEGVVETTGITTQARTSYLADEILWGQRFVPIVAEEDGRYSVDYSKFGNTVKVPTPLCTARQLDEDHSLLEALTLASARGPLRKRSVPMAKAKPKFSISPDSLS
Sulfonylurea receptor 2, Kir6.2, sequence (O60706 whole entry): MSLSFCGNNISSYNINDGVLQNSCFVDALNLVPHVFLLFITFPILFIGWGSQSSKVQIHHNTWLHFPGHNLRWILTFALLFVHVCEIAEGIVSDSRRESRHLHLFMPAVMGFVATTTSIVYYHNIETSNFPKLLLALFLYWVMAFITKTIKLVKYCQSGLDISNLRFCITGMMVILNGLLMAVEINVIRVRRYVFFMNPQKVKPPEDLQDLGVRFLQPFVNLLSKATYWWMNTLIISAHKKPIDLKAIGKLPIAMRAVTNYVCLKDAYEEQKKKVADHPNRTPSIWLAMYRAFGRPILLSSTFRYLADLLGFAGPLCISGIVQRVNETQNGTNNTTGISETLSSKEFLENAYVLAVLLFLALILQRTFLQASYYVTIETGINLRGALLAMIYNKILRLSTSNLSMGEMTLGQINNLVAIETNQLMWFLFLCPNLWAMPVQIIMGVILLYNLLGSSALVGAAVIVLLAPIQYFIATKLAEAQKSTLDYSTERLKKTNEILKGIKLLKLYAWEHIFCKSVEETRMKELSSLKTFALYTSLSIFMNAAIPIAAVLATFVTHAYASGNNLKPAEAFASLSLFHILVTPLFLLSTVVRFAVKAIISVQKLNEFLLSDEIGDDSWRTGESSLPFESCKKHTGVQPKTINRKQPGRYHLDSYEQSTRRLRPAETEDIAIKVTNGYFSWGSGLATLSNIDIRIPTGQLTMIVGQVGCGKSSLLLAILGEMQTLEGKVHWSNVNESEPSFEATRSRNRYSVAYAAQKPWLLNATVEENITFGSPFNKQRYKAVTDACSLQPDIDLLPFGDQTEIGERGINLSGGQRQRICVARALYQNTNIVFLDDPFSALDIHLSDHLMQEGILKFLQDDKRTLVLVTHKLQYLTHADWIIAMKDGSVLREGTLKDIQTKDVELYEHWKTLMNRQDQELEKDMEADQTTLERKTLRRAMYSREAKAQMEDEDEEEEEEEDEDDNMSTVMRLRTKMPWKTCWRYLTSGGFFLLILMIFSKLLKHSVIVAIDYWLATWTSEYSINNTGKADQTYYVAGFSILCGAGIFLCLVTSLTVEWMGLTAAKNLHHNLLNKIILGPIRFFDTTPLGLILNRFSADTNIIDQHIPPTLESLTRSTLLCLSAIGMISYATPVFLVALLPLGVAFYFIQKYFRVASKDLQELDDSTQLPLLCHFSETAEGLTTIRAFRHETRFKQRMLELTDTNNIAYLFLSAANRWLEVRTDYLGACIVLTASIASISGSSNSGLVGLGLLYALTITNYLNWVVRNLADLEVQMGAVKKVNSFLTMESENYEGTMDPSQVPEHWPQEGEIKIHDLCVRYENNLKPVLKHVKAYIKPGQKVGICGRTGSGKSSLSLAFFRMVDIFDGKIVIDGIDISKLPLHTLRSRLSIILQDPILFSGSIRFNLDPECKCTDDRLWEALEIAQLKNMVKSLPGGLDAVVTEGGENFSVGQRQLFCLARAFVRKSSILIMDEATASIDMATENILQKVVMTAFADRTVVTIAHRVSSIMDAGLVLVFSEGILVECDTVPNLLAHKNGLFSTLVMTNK
Voltage-gated inwardly rectifying potassium channel KCNH2, sequence (Q12809 whole entry): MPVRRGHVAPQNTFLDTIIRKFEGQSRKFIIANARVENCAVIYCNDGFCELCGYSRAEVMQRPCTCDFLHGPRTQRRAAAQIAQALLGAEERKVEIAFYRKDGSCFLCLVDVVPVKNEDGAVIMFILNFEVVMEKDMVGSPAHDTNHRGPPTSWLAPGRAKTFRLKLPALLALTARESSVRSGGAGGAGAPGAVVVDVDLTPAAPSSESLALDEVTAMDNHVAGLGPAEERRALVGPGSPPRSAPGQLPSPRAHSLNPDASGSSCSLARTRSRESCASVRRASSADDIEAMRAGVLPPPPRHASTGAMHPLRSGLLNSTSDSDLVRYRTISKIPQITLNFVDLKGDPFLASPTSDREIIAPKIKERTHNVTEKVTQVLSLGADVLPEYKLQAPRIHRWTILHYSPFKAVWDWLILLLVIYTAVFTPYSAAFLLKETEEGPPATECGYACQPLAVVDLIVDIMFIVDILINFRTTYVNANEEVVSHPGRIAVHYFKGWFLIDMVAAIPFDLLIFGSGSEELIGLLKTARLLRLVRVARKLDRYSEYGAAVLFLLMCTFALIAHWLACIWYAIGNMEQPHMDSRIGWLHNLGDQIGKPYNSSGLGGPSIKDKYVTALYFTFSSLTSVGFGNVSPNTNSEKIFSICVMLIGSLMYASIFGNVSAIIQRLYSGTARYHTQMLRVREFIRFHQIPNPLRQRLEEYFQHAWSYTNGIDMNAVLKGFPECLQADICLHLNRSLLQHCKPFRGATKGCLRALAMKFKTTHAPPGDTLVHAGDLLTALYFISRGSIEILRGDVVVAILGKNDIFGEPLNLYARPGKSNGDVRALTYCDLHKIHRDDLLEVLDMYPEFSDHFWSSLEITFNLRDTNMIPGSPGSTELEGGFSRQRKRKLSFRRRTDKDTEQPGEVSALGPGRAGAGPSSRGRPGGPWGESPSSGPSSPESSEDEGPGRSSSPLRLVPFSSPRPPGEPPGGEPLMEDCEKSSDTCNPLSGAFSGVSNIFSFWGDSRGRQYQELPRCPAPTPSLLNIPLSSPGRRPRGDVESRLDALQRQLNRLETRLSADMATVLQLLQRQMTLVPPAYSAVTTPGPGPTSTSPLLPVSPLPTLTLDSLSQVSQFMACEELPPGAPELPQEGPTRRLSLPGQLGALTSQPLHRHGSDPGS

IC50 [3] [µM]	Stability [4]	Stability [5]	solubility [6] [µM]	Stability (Plasma)	Compound	selectivity ratio [1]	Activity (Raji)	Activity (HEK293)	Activity (BJ)	Activity (HepG2)	IC50 [2] [µM]	IC50 [7] [µM]	IC50 [8] [µM]	selectivity ratio (hERG)	EC50 (Plasmodium falciparum [9]) [µM]	EC50 (Plasmodium falciparum [10]) [µM]
					CC(C)(C)NCC(O)COc1ccccc1C(=O)CCc1ccccc1.Cl (racemic)	> 10	Non-toxic	Non-toxic	Non-toxic	Non-toxic						
					Cl.O=C(CCc1ccccc1)c1ccccc1OCC1CO1 (racemic)	> 10	Non-toxic	Non-toxic	Non-toxic	Non-toxic						
					Cl.O=C(CCc1ccccc1)c1cc(F)ccc1OCC1CO1 (racemic)	> 10	Non-toxic	Non-toxic	Non-toxic	Non-toxic						
					Cl.O=C(CCc1ccc(F)cc1)c1ccccc1OCC1CO1 (racemic)	> 10	Non-toxic	Non-toxic	Non-toxic	Non-toxic						
					Cl.O=C(CCc1ccc(F)cc1)c1cc(F)ccc1OCC1CO1 (racemic)	> 10	Non-toxic	Non-toxic	Non-toxic	Non-toxic						
					Cl.O=C(CCc1ccccc1)c1ccccc1OCC(O)CNCc1ccccc1 (racemic)	> 10	Non-toxic	Non-toxic	Non-toxic	Non-toxic						
					Cl.O=C(CCc1ccccc1)c1ccccc1OCC(O)CN(Cc1ccccc1)c1ccccc1 (racemic)	> 10	Non-toxic	Non-toxic	Non-toxic	Non-toxic						
					Cc1cccc(N(CC(O)COc2ccccc2C(=O)CCc2ccccc2)c2ccccc2)c1.Cl (racemic)	> 10	Non-toxic	Non-toxic	Non-toxic	Non-toxic						
					CN(CCc1ccccc1)CC(O)COc1ccccc1C(=O)CCc1ccccc1.Cl (racemic)	> 10	Non-toxic	Non-toxic	Non-toxic	Non-toxic						
					CCN(CC)CC(O)COc1ccccc1C(=O)CCc1ccccc1.Cl (racemic)	> 10	Non-toxic	Non-toxic	Non-toxic	Non-toxic						
					CCCN(CCC)CC(O)COc1ccccc1C(=O)CCc1ccccc1.Cl (racemic)	> 10	Non-toxic	Non-toxic	Non-toxic	Non-toxic						
					CCCCN(CCCC)CC(O)COc1ccccc1C(=O)CCc1ccccc1.Cl (racemic)	> 10	Non-toxic	Non-toxic	Non-toxic	Non-toxic						
					CC(C)N(CC(O)COc1ccccc1C(=O)CCc1ccccc1)c1ccccc1.Cl (racemic)	> 10	Non-toxic	Non-toxic	Non-toxic	Non-toxic						
					Cl.O=C(CCc1ccccc1)c1ccccc1OCC(O)CN(C1CCCCC1)C1CCCCC1 (racemic)	> 10	Non-toxic	Non-toxic	Non-toxic	Non-toxic						
					Cl.O=C(CCc1ccc(F)cc1)c1ccccc1OCC(O)CNCc1ccccc1 (racemic)	> 10	Non-toxic	Non-toxic	Non-toxic	Non-toxic						
					Cl.O=C(CCc1ccc(F)cc1)c1ccccc1OCC(O)CN(Cc1ccccc1)c1ccccc1 (racemic)	> 10	Non-toxic	Non-toxic	Non-toxic	Non-toxic						
					COc1cccc(N(CC(O)COc2ccccc2C(=O)CCc2ccc(F)cc2)c2ccccc2)c1.Cl (racemic)	> 10	Non-toxic	Non-toxic	Non-toxic	Non-toxic						
					CN(CCc1ccccc1)CC(O)COc1ccccc1C(=O)CCc1ccc(F)cc1.Cl (racemic)	> 10	Non-toxic	Non-toxic	Non-toxic	Non-toxic						
					CCN(CC)CC(O)COc1ccccc1C(=O)CCc1ccc(F)cc1.Cl (racemic)	> 10	Non-toxic	Non-toxic	Non-toxic	Non-toxic						
					CCCN(CCC)CC(O)COc1ccccc1C(=O)CCc1ccc(F)cc1.Cl (racemic)	> 10	Non-toxic	Non-toxic	Non-toxic	Non-toxic						
					CCCCN(CCCC)CC(O)COc1ccccc1C(=O)CCc1ccc(F)cc1.Cl (racemic)	> 10	Non-toxic	Non-toxic	Non-toxic	Non-toxic						
					CC(C)N(CC(O)COc1ccccc1C(=O)CCc1ccc(F)cc1)c1ccccc1.Cl (racemic)	> 10	Non-toxic	Non-toxic	Non-toxic	Non-toxic						
					Cl.O=C(CCc1ccc(F)cc1)c1ccccc1OCC(O)CN(C1CCCCC1)C1CCCCC1 (racemic)	> 10	Non-toxic	Non-toxic	Non-toxic	Non-toxic						
					Cl.O=C(CCc1ccccc1)c1cc(F)ccc1OCC(O)CNCc1ccccc1 (racemic)	> 10	Non-toxic	Non-toxic	Non-toxic	Non-toxic						
> 5	Stable	Stable	7.27	Stable	Cl.O=C(CCc1ccccc1)c1ccccc1OCC(O)CN1CCC(c2ccccc2)CC1 (racemic)		Non-toxic	Non-toxic	Non-toxic	Non-toxic	> 5	> 5				
					Cl.O=C(CCc1ccc(F)cc1)c1ccccc1OCC(O)CN1CCN(C(c2ccccc2)c2ccccc2)CC1 (racemic)	> 10	Non-toxic	Non-toxic	Non-toxic	Non-toxic					< 0.1	< 0.1
> 5	Stable	Stable	0.11	Stable	Cl.O=C(CCc1ccccc1)c1cc(F)ccc1OCC(O)CN1CCN(C(c2ccccc2)c2ccccc2)CC1 (racemic)		Non-toxic	Non-toxic	Non-toxic	Non-toxic	> 5	> 5				

Compound	IC50 [3] [µM]	Stability [4]	Stability [5]	solubility [6] [µM]	Stability (Plasma)	selectivity ratio [1]	Activity (Raji)	Activity (HEK293)	Activity (BJ)	Activity (HepG2)	IC50 [2] [µM]	IC50 [7] [µM]	IC50 [8] [µM]	selectivity ratio (hERG)	EC50 (Plasmodium falciparum [9]) [µM]	EC50 (Plasmodium falciparum [10]) [µM]
Cc1ccc(N2CCN(CC(O)COc3ccccc3C(=O)CCc3ccccc3)CC2)cc1.Cl (racemic)	> 5						Non-toxic	Non-toxic	Non-toxic	Non-toxic	> 5	> 5	4.31			
Cl.O=C(CCc1ccccc1)c1ccccc1OCC(O)CN1CCN(C(c2ccccc2)c2ccccc2)CC1 (racemic)		Stable	Stable	0.2	Stable	> 10	Non-toxic	Non-toxic	Non-toxic	Non-toxic			2.6	26	0.1	0.06
